Test [1] relates to HeLa. The test can be described thus: Antiproliferative activity against human HeLa cells after 72 hrs by MTT assay. It is filed as functional, cell-based. The method, boiled down:
(§1)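 HeLa and SMMC-7721 cells in log phase were seeded at 4000-6000 cells/well. After 24 h, quadruplicate wells were treated with a series of concentrations for 72 h. DMSO stocks were 5 mmol/L, with final DMSO below 0.1%. MTT (10 mg/mL in PBS) was added for 4 h, medium replaced with DMSO, and OD read at 490 nm. IC50 came from at least five concentrations; mean and SD of at least three independent experiments.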
In general terms: Tetrazolium dyes change colour on reduction, which living cells bring about.

Test [2] concerns SMMC-7721. Description: Antiproliferative activity against human SMMC7721 cells after 72 hrs by MTT assay. The settings on record: SMMC-7721, 72 h. Format: functional, cell-based. The essentials: as §1
The test system of test [3] is K562. Description: Antiproliferative activity against human K562 cells after 72 hrs by MTT assay. It is filed as functional, cell-based. The note with it: K562, 72 h. The method, boiled down:
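K562 cells were grown in RPMI 1640 with 10% FBS at 37 °C in 5% CO2, then seeded at 4000-6000 cells/well. Quadruplicate wells were exposed to drug for 72 h, with final DMSO below 0.1%. After 4 h with MTT, solubilizer (10% SDS, 5% isobutyl alcohol, 0.01 M HCl) was added for 12 h, then OD read at 490 nm. IC50 came from at least five concentrations; mean and SD of at least three experiments.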

In test [4] the target is Tubulin (Homo sapiens) (UniProt P68371+Q9H4B7+P0DPH7+P68366+Q13509+Q71U36+P04350+Q3ZCM7+P07437+P68363+Q9BQE3+Q6PEY2+Q13885+Q9BVA1+Q9BUF5). Description: Inhibition of tubulin (unknown origin) polymerization at 20 uM after 40 mins by fluorescence assay. Format: protein-complex assay. The essentials:
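Polymerization was run with a fluorescence kit. Compound, in duplicate, was warmed 1 min at 37 °C before adding cold tubulin mix (2 mg/mL tubulin, 80 mM PIPES pH 6.9, 2.0 mM MgCl2, 0.5 mM EGTA, 1.0 mM GTP, 15% glycerol). Fluorescence was read at ex 360/em 450 nm every minute for 1 h at 37 °C and scored at 40 min against 0.1% DMSO vehicle.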

The species named for test [5] is Sus scrofa. The test can be described thus: Competitive binding affinity to porcine brain tubulin at 0.1 to 10 uM preincubated for 1 hr followed by colchicine addition measured after 1 hr by fluorescence assay. The method, boiled down: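 Tubulin (4 μM) in 80 mM PIPES pH 6.9, 2 mM MgCl2 and 0.5 mM EGTA was preincubated 1 h at 37 °C with 0.1, 1, 5 or 10 μM test agent, with DMSO as control. Colchicine (10 μM) was then added for another 1 h at 37 °C. Tubulin-colchicine fluorescence was read at ex 340/em 435 nm and normalized to DMSO; at least three replicates, mean ± SD.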

The source made the active and inactive calls. The calls are words filed in the database; no cut-off is given here.

For orientation: IC50 means the concentration at which inhibition is half-maximal. Low values mean higher potency, high ones lower potency. As for `COc1cc(CN2CC(=O)Nc3cc(C(=O)O)ccc32)cc(OC)c1OC`, the IC50 in test [1] was 32.2 µM; in test [2] it was 39 µM; in test [3], 35.9 µM.
Consider `COc1ccc(C(=O)N2CC(=O)Nc3cc(C(=O)Nc4ccccc4)ccc32)cc1OC`, for which the IC50 in test [1] was determined as 24.9 µM; in test [2], 34.4 µM; in test [3], 42.9 µM.
The like results for `COc1cc(CN2CC(=O)Nc3cc(C(=O)NC4CCCCC4)ccc32)cc(OC)c1OC` were, in that order, 41.8 µM, 28 µM and 42.6 µM.
The like results for `COc1cc(C(=O)N2CC(=O)Nc3cc(C(=O)NC4CCCCC4)ccc32)cc(OC)c1OC` were, in that order, over 50 µM, 40.6 µM and over 50 µM.
The corresponding values for `COC(=O)c1ccc2c(c1)NC(=O)CN2Cc1ccc(OC)c(OC)c1` are 38.1 µM, 33.2 µM and 43.6 µM.
As for `COc1cc(C(=O)N2CC(=O)Nc3cc(C(=O)N4CCOCC4)ccc32)cc(OC)c1OC`, the IC50 is over 50 µM in test [1], 39.2 µM in test [2] and over 50 µM in test [3].
On to `COC(=O)c1ccc2c(c1)NC(=O)CN2C(=O)Cc1cc(OC)c(OC)c(OC)c1`, for which the IC50 was found to be 39.4 µM in test [1], 9.1 µM in test [2] and 45.3 µM in test [3].
The like results for `COc1cc(C(=O)N2CC(=O)Nc3cc(C(=O)Nc4ccccc4)ccc32)cc(OC)c1OC` were, in that order, 26.4 µM, 37.9 µM and over 50 µM.
For `COC(=O)c1ccc2c(c1)NC(=O)CN2C(=O)c1ccc(OC)c(OC)c1`, the inhibition result in test [4] is “Active”. The concentration for half-maximal inhibition (IC50) turned out to be 1.42 µM in test [1], 1.32 µM in test [2] and 3 µM in test [3].
Regarding `CCCCNC(=O)c1ccc2c(c1)NC(=O)CN2C(=O)c1cc(OC)c(OC)c(OC)c1`, the IC50 in test [1] was over 50 µM; in test [2], 43.1 µM; in test [3] it was over 50 µM.
Take `CCCCNC(=O)c1ccc2c(c1)NC(=O)CN2C(=O)c1ccc(OC)c(OC)c1`: the IC50 in test [1], in test [2] and in test [3] was over 50 µM in each case.
With `COc1ccc(C(=O)N2CC(=O)Nc3cc(C(=O)N4CCOCC4)ccc32)cc1OC`, the IC50 in test [1] was 34.9 µM; in test [2], 34.9 µM; in test [3] it was over 50 µM.
As for `COc1cccc2c1C(=O)c1c(O)c3c(c(O)c1C2=O)C[C@@](O)(C(=O)CO)C[C@@H]3O[C@H]1C[C@H](N)[C@H](O)[C@H](C)O1` [DOXORUBICIN], the IC50 in test [2] came out at 1.59 µM; in test [3] it was 0.89 µM.
Turning to `COC(=O)c1ccc2c(c1)NC(=O)CN2C(=O)c1ccc(F)cc1`, the IC50 came to 15.9 µM in test [1], 7.69 µM in test [2] and 9.8 µM in test [3].
The like results for `CCCCNC(=O)c1ccc2c(c1)NC(=O)CN2Cc1cc(OC)c(OC)c(OC)c1` were, in that order, 37.5 µM, 39.7 µM and 43 µM.
Take `COc1ccc(/C=C\c2cc(OC)c(OC)c(OC)c2)cc1O` [COMBRETASTATIN A4]: the figures for the IC50 in test [2] and in test [3] were 0.0038 µM and 0.013 µM, respectively.
In the case of `COC(=O)c1ccc2c(c1)NC(=O)CN2Cc1ccc(OC)cc1`, the IC50 came out at 16.4 µM in test [1], 12.5 µM in test [2] and 43.2 µM in test [3].
The like results for `COC(=O)c1ccc2c(c1)NC(=O)CN2C(=O)c1ccc(OC)cc1` were, in that order, 8.28 µM, 5.4 µM and 7.72 µM.
As to `COC(=O)c1ccc2c(c1)NC(=O)CN2Cc1cc(OC)c(OC)c(OC)c1`, in test [4], the inhibition entry was “Active”. The IC50 in test [1] turned out to be 2.76 µM; in test [2], 2.69 µM; in test [3], 3.42 µM.
For the molecule `CC(=O)O[C@H]1C(=O)[C@@]2(C)[C@H]([C@H](OC(=O)c3ccccc3)[C@]3(O)C[C@H](OC(=O)[C@H](O)[C@@H](NC(=O)c4ccccc4)c4ccccc4)C(C)=C1C3(C)C)[C@]1(OC(C)=O)CO[C@@H]1C[C@@H]2O`, the outcome in test [5] was inactive.

These data come from ChEMBL document CHEMBL4251573, “Synthesis and biological evaluation of N-substituted 3-oxo-1,2,3,4-tetrahydro-quinoxaline-6-carboxylic acid derivatives as tubulin polymerization inhibitors” (Eur J Med Chem, 2018).
